Measured values as given in PMC7415440 (Drug Design, Development and Therapy, 2020).

What was measured:
[1] = Major metabolites in samples of the highest dose groups; assay type: in vivo, human; details: 600 mg in SAD and 450 mg in MAD
[2] = rats, 4-week GLP toxicology study; cited from earlier work
Single ascending dose = assay type: in vivo, human; details: for Tmax: max]
Procedure, shortened: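 Single 0.5 h iv infusion in saline. Plasma sampled predose to 48 h, stored −70°C; urine collected in intervals to 24 h with volumes. Validated HPLC-MS/MS, deuterated internal standard, positive ESI MRM m/z 344.3→201.2. Plasma range 1–3000 or 10–30,000 ng/mL and urine 5–15,000 or 50–150,000 ng/mL, by dose group. Noncompartmental analysis on actual times; AUCinf = AUClast + Clast/λz; CLR = Ae/AUClast.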

stroke animal model = details: ref unpublished data on file, Jeil Pharma, Seoul, Korea; cited from earlier work
tMCAO stroke model = tMCAO stroke model using monkeys; cited from earlier work
[3] = test system: regulatory T cells (Tregs) in peripheral blood mononuclear cells (PBMCs); details: PBMCs incubated for 24 h with high-dose JPI-289; cited from earlier work
[4] = SAD study safety and tolerability assessment; assay type: in vivo, human; details: for Number of Subjects with AEs (%) / Number of Subjects with Drug Related AEs (% total): 6 subjects
Procedure, shortened: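 Randomised, double-blind, placebo-controlled trial in healthy Korean males (active:placebo 6:2 per group), single iv infusion in normal saline over 0.5 h at 35–600 mg. Dose escalation was decided by the DSMB. Subjects were in-house days 1–2, revisited day 3, and had follow-up 7 days post-dose. Monitoring covered vital signs, 12-lead ECG, haematology, chemistry, urinalysis, physical exams and AEs, with relationship to drug assigned.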

[5] = single iv 35 mg over 0.5 h, n=6, mean (SD)
[6] = single iv 75 mg over 0.5 h, n=6, mean (SD)
[7] = single iv 150 mg over 0.5 h, n=6, mean (SD)
[8] = single iv 300 mg over 0.5 h, n=6, mean (SD)
[9] = single iv 600 mg over 0.5 h, n=6, mean (SD)
[10] = single iv, all doses 35-600 mg, Total n=30, mean (SD)
[11] = single iv dose, n=40, number of subjects [cases]

CCOc1cc(CN2CCOCC2)cc2[nH]c(=O)c3c(c12)NCCC3.Cl.Cl.O.O [JPI-289]
number of metabolites detected [1]: Twenty-two | no observed adverse event level [2]: 40 mg/kg | AUCinf (Single ascending dose; [5]): 665.50 (149.62) ng·h/mL | AUCinf/dose (Single ascending dose; [5]): 19.01 (4.28) ng·h/mL/mg | AUClast (Single ascending dose; [5]): 658.82 (148.39) ng·h/mL | Ae (amount of unchanged drug in urine) (Single ascending dose; [5]): 0.56 (0.22) mg | CL (Single ascending dose; [5]): 54.88 (12.54) L/h | CLR (renal clearance) (Single ascending dose; [5]): 0.84 (0.28) L/h | Cmax (Single ascending dose; [5]): 422.72 (102.10) ng/mL | Cmax/dose (Single ascending dose; [5]): 12.08 (2.92) ng/mL/mg | Vd,ss (Single ascending dose; [5]): 101.33 (26.74) L | Vz (Single ascending dose; [5]): 160.73 (42.91) L | t1/2z (Single ascending dose; [5]): 2.18 (1.01) h | Tmax (Single ascending dose; single iv 35 mg over 0.5 h, n=6, median [min): 0.47 [0.33, 0.50] h | AUCinf (Single ascending dose; [6]): 1947.57 (366.92) ng·h/mL | AUCinf/dose (Single ascending dose; [6]): 25.97 (4.89) ng·h/mL/mg | AUClast (Single ascending dose; [6]): 1940.45 (367.40) ng·h/mL | Ae (amount of unchanged drug in urine) (Single ascending dose; [6]): 1.74 (0.71) mg | CL (Single ascending dose; [6]): 39.77 (8.07) L/h | CLR (renal clearance) (Single ascending dose; [6]): 0.88 (0.26) L/h | Cmax (Single ascending dose; [6]): 1197.77 (173.37) ng/mL | Cmax/dose (Single ascending dose; [6]): 15.97 (2.31) ng/mL/mg | Vd,ss (Single ascending dose; [6]): 91.18 (17.49) L | Vz (Single ascending dose; [6]): 183.32 (61.92) L | t1/2z (Single ascending dose; [6]): 3.21 (0.81) h | Tmax (Single ascending dose; single iv 75 mg over 0.5 h, n=6, median [min): 0.48 [0.33, 0.52] h | AUCinf (Single ascending dose; [7]): 6057.90 (1533.04) ng·h/mL | AUCinf/dose (Single ascending dose; [7]): 40.39 (10.22) ng·h/mL/mg | AUClast (Single ascending dose; [7]): 6029.78 (1520.32) ng·h/mL | Ae (amount of unchanged drug in urine) (Single ascending dose; [7]): 5.31 (1.49) mg | CL (Single ascending dose; [7]): 26.41 (8.03) L/h | CLR (renal clearance) (Single ascending dose; [7]): 0.89 (0.21) L/h | Cmax (Single ascending dose; [7]): 2481.05 (502.31) ng/mL | Cmax/dose (Single ascending dose; [7]): 16.54 (3.35) ng/mL/mg | Vd,ss (Single ascending dose; [7]): 85.17 (15.31) L | Vz (Single ascending dose; [7]): 118.12 (34.25) L | t1/2z (Single ascending dose; [7]): 3.12 (0.40) h | Tmax (Single ascending dose; single iv 150 mg over 0.5 h, n=6, median [min): 0.48 [0.43, 0.50] h | AUCinf (Single ascending dose; [8]): 10,061.82 (3690.15) ng·h/mL | AUCinf/dose (Single ascending dose; [8]): 33.54 (12.30) ng·h/mL/mg | AUClast (Single ascending dose; [8]): 9786.58 (3534.51) ng·h/mL | Ae (amount of unchanged drug in urine) (Single ascending dose; [8]): 8.37 (3.65) mg | CL (Single ascending dose; [8]): 34.28 (15.06) L/h | CLR (renal clearance) (Single ascending dose; [8]): 0.91 (0.45) L/h | Cmax (Single ascending dose; [8]): 4842.02 (1202.57) ng/mL | Cmax/dose (Single ascending dose; [8]): 16.14 (4.01) ng/mL/mg | Vd,ss (Single ascending dose; [8]): 92.52 (15.20) L | Vz (Single ascending dose; [8]): 124.50 (30.65) L | t1/2z (Single ascending dose; [8]): 2.73 (0.76) h | Tmax (Single ascending dose; single iv 300 mg over 0.5 h, n=6, median [min): 0.48 [0.17, 0.50] h | AUCinf (Single ascending dose; [9]): 32,228.35 (11,796.05) ng·h/mL | AUCinf/dose (Single ascending dose; [9]): 53.71 (19.66) ng·h/mL/mg | AUClast (Single ascending dose; [9]): 32,066.88 (11,725.80) ng·h/mL | Ae (amount of unchanged drug in urine) (Single ascending dose; [9]): 25.32 (6.50) mg | CL (Single ascending dose; [9]): 21.34 (9.69) L/h | CLR (renal clearance) (Single ascending dose; [9]): 0.84 (0.20) L/h | Cmax (Single ascending dose; [9]): 10,381.25 (2097.17) ng/mL | Cmax/dose (Single ascending dose; [9]): 17.30 (3.50) ng/mL/mg | Vd,ss (Single ascending dose; [9]): 73.01 (13.20) L | Vz (Single ascending dose; [9]): 81.46 (16.60) L | t1/2z (Single ascending dose; [9]): 2.88 (0.72) h | Tmax (Single ascending dose; single iv 600 mg over 0.5 h, n=6, median [min): 0.50 [0.48, 0.52] h | AUCinf (Single ascending dose; [10]): 10,192.23 (12,791.37) ng·h/mL | AUCinf/dose (Single ascending dose; [10]): 34.52 (16.32) ng·h/mL/mg | AUClast (Single ascending dose; [10]): 10,096.50 (12,719.54) ng·h/mL | Ae (amount of unchanged drug in urine) (Single ascending dose; [10]): 8.26 (9.65) mg | CL (Single ascending dose; [10]): 35.33 (15.66) L/h | CLR (renal clearance) (Single ascending dose; [10]): 0.87 (0.27) L/h | Cmax (Single ascending dose; [10]): 3864.96 (3789.52) ng/mL | Cmax/dose (Single ascending dose; [10]): 15.61 (3.55) ng/mL/mg | Vd,ss (Single ascending dose; [10]): 88.64 (19.42) L | Vz (Single ascending dose; [10]): 133.63 (51.80) L | t1/2z (Single ascending dose; [10]): 2.83 (0.80) h | Tmax (Single ascending dose; single iv, all doses 35-600 mg, Total n=30, median [min): 0.48 [0.17, 0.52] h | time after stroke onset at which treatment showed efficacy (stroke animal model): more than 10 h | decrease in infarction volume (tMCAO stroke model): 53% | proportions of regulatory T cells (Tregs) [3]: can be increased | intensity of AEs ([4]; SAD): mild in intensity | abnormalities in laboratory tests, physical examinations, vital signs, or electrocardiograms ([4]; SAD and MAD): No clinically significant abnormalities | intensity of AEs ([4]; SAD and MAD studies together): all mild in intensity | maximum tolerated dose ([4]; SAD, decided by DSMB, dizziness as dose-limiting toxicity): 600 mg | tolerability ([4]; SAD, dose range 35–600 mg): well tolerated | serious AEs ([4]; entire course of the study (SAD and MAD)): No serious AEs occurred | Number of Subjects with AEs (%) ([4]; single iv dose 35 mg): 3 (50.0) | Number of Subjects with Drug Related AEs (% total) ([4]; single iv dose 35 mg): 1 (16.7) | Number of Subjects with AEs (%) ([4]; single iv dose 75 mg): 0 (0.0) | Number of Subjects with Drug Related AEs (% total) ([4]; single iv dose 75 mg): 0 (0.0) | Number of Subjects with AEs (%) ([4]; single iv dose 150 mg): 0 (0.0) | Number of Subjects with Drug Related AEs (% total) ([4]; single iv dose 150 mg): 0 (0.0) | Number of Subjects with AEs (%) ([4]; single iv dose 300 mg): 0 (0.0) | Number of Subjects with Drug Related AEs (% total) ([4]; single iv dose 300 mg): 0 (0.0) | Number of Subjects with AEs (%) ([4]; single iv dose 600 mg): 3 (50.0) | Number of Subjects with Drug Related AEs (% total) ([4]; single iv dose 600 mg): 3 (50.0) | Abdominal discomfort, Drug-Related [4, 11]: 0 [0] | Abdominal discomfort, Not Related [4, 11]: 0 [0] | Abdominal discomfort, Total [4, 11]: 0 [0] | Bilirubin total increased, Drug-Related [4, 11]: 1 [1] | Bilirubin total increased, Not Related [4, 11]: 0 [0] | Bilirubin total increased, Total [4, 11]: 1 [1] | Diarrhea, Drug-Related [4, 11]: 0 [0] | Diarrhea, Not Related [4, 11]: 1 [1] | Diarrhea, Total [4, 11]: 1 [1] | Dizziness, Drug-Related [4, 11]: 3 [4] | Dizziness, Not Related [4, 11]: 0 [0] | Dizziness, Total [4, 11]: 3 [4] | Fever, Drug-Related [4, 11]: 0 [0] | Fever, Not Related [4, 11]: 0 [0] | Fever, Total [4, 11]: 0 [0] | Headache, Drug-Related [4, 11]: 0 [0] | Headache, Not Related [4, 11]: 0 [0] | Headache, Total [4, 11]: 0 [0] | Heart rate increased, Drug-Related [4, 11]: 0 [0] | Heart rate increased, Not Related [4, 11]: 1 [1] | Heart rate increased, Total [4, 11]: 1 [1] | Sinus tachycardia, Drug-Related [4, 11]: 0 [0] | Sinus tachycardia, Not Related [4, 11]: 0 [0] | Sinus tachycardia, Total [4, 11]: 0 [0] | Stomatitis, Drug-Related [4, 11]: 0 [0] | Stomatitis, Not Related [4, 11]: 0 [0] | Stomatitis, Total [4, 11]: 0 [0] | Urticaria, Drug-Related [4, 11]: 0 [0] | Urticaria, Not Related [4, 11]: 0 [0] | Urticaria, Total [4, 11]: 0 [0]
